Values after ≈ are worked out from the molar mass of the structure shown. Blank lines part the entries; values can stand above or below the compound they belong to.
Experiments:
[1] = tested on: Trypanosoma brucei brucei; experiment: Antimicrobial activity against bloodstream form of Trypanosoma brucei brucei 427 at 10 uM after 48 hrs by alamar blue assay; assay type: functional; conditions: Trypanosoma brucei, 427, 48 h
[2] = tested on: Trypanosoma brucei brucei; experiment: Antimicrobial activity against bloodstream form of Trypanosoma brucei brucei 427 after 48 hrs by alamar blue assay; assay type: functional, organism-based; conditions: Trypanosoma brucei, 427, 48 h
[3] = Selectivity index, ratio of IC50 for HEK293 cells to IC50 for Trypanosoma brucei brucei 427; assay type: toxicity, cell-based; conditions: human, read-out: Ratio IC50
[4] = Partition coefficient, log D of the compound at pH 7.4 by HPLC method; assay type: physicochemical; conditions: octanol/water
How it was run: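 Distribution coefficient at pH 7.4 was measured chromatographically.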

[5] = Kinetic solubility of the compound at 10 mg/ml at pH 2 by nephelometry; assay type: physicochemical; conditions: buffer, read-out: Kinetic_solubility
How it was run: (§1)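 Kinetic solubility was read by nephelometry at pH 2 and pH 6.5 and reported as μg/mL ranges.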

[6] = Kinetic solubility of the compound at 10 mg/ml at pH 6.5 by nephelometry; assay type: physicochemical; conditions: buffer, read-out: Kinetic_solubility; how it was run: as §1
[7] = Plasma protein binding in human […] by chromatographic method; assay type: ADME, cell-free; conditions: read-out: PPB (converted)
How it was run: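 Human plasma protein binding was estimated by a chromatographic method.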

Liver microsome = experiment: Intrinsic clearance in human liver microsomes at 1 uM after 60 mins by LC-MS analysis; assay type: ADME; conditions: 1 h
How it was run: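 In vitro intrinsic clearance was measured in human liver microsomes and expressed per mg protein. A hepatic extraction ratio (E_H) was predicted from the in vitro data.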

[8] = tested on: Trypanosoma brucei rhodesiense; experiment: Antimicrobial activity against bloodstream form of Trypanosoma brucei rhodesiense STIB 900 after 70 hrs by alamar blue assay; assay type: functional, organism-based; conditions: STIB 900, 70 h
How it was run: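 Trypanosoma brucei rhodesiense STIB 900 bloodstream-form trypomastigotes, with melarsoprol as reference drug.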

Leishmania donovani = experiment: Antimicrobial activity against amastigote form of Leishmania donovani MHOM/ET/67/L82 after 70 hrs by alamar blue assay; assay type: functional, organism-based; conditions: MHOM/ET/67/L82, 70 h
How it was run: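 Leishmania donovani MHOM-ET-67/L82 axenic amastigotes, with miltefosine as reference drug.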

Plasmodium falciparum = experiment: Antimicrobial activity against erythrocytic stage of Plasmodium falciparum NF54 infected in human washed RBC assessed as [3H]-hypoxanthine incorporation incubated for 48 hrs prior to [3H]-hypoxanthine addition measured after 24 hrs by liquid scintillation counting analysis; assay type: functional, organism-based
L6 = experiment: Cytotoxicity against rat L6 cells after 70 hrs by alamar blue assay; assay type: cell-based; conditions: L6, 70 h
How it was run: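 Cytotoxicity on the rat skeletal myoblast L-6 strain, with podophyllotoxin as reference drug.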

Trypanosoma cruzi = experiment: Antimicrobial activity against amastigote form of Trypanosoma cruzi Tulahuen C2C4 infected in rat L6 cells after 96 hrs by microscopic analysis; conditions: Tulahuen C2C4, L6, 96 h

Compound: O=C(Nc1ccc2ccccc2n1)c1ccccc1-c1ccccc1
inhibition at 10 µM [1]: 53%

Compound: Cc1ccccc1C(=O)Nc1ncns1
inhibition at 10 µM [1]: < 10%

Compound: Cc1ccccc1C(=O)Nc1cccc(-c2ccccc2)n1
inhibition at 10 µM [1]: 33%

Compound: Cc1ccncc1C(=O)Nc1ccccn1
inhibition at 10 µM [1]: < 10%

Compound: Cc1ccc(NC(=O)c2ccccc2C)nc1
inhibition at 10 µM [1]: < 10%

IC50 [2]: 1100 nM
Compound: Cc1ccccc1C(=O)Nc1cc(C#CCC(C)C)ccn1
selectivity ratio [3]: > 53

logD [4]: 4.7
solubility kinetic [5]: 1.6 µg/mL (≈ 5.12 µM)
solubility kinetic [6]: < 1.6 µg/mL
fraction unbound [7]: 0.017
CLint (Liver microsome): 27 µL/min/mg
IC50 [2]: 1700 nM
IC50 [8]: 61 nM
IC50 (Plasmodium falciparum): 9700 nM
IC50 (Trypanosoma cruzi): 71000 nM
Compound: Cc1ccccc1C(=O)Nc1cc(C#Cc2ccccc2)ccn1
selectivity ratio [3]: > 51
IC50 (Leishmania donovani): > 96000 nM
IC50 (L6): 198000 nM

Compound: Cc1ccccc1C(=O)Nc1ccc(Br)c(C)n1
inhibition at 10 µM [1]: < 10%

Compound: Cc1ccccc1C(=O)Nc1ncccc1F
inhibition at 10 µM [1]: < 10%

Compound: Cc1cc(-c2ccccc2)ccc1C(=O)Nc1ccccn1
inhibition at 10 µM [1]: < 10%

IC50 [2]: 190 nM
Compound: Cc1c(C(=O)Nc2cc(F)ccn2)ccc(F)c1F
selectivity ratio [3]: 450

Compound: Cc1ccccc1C(=O)N(C)c1ccccn1
inhibition at 10 µM [1]: 18%

Compound: Cc1ccccc1C(=O)Nc1ccon1
inhibition at 10 µM [1]: < 10%

Compound: O=C(Nc1ccccn1)c1ccccc1I
inhibition at 10 µM [1]: 38%

IC50 [2]: 510 nM
Compound: Cc1ccccc1C(=O)Nc1cc(F)ccn1
selectivity ratio [3]: 168

EC50 (Plasmodium falciparum): 0.11 µg/mL (≈ 0.344 µM)
Compound: CCN(CC)CCCC(C)Nc1ccnc2cc(Cl)ccc12 (stereo not given) [CHLOROQUINE]

Compound: Cc1cccc(NC(=O)c2ccccc2C)n1
inhibition at 10 µM [1]: < 10%

Compound: Cc1ccccc1C(=O)Nc1ccncn1
inhibition at 10 µM [1]: < 10%

Compound: Cc1ccccc1C(=O)Nc1ccsc1
inhibition at 10 µM [1]: < 10%

Compound: Cc1ccccc1C(=O)Nc1cccc(C#CCC(C)C)n1
inhibition at 10 µM [1]: < 10%

Compound: O=C(Nc1ccccn1)c1ccccc1C(F)(F)F
inhibition at 10 µM [1]: < 10%

Compound: O=C(Nc1ccccn1)c1ccccc1-c1ccccc1
inhibition at 10 µM [1]: < 10%

Compound: Cc1ccc(Br)cc1C(=O)Nc1ccccn1
inhibition at 10 µM [1]: < 10%

IC50 [2]: 1900 nM
Compound: Cc1cc(F)ccc1C(=O)Nc1ccccn1
selectivity ratio [3]: 44

Compound: Cc1ccccc1C(=O)Nc1nncs1
inhibition at 10 µM [1]: < 10%

Compound: Cc1ccccc1C(=O)Nc1ncco1
inhibition at 10 µM [1]: < 10%

logD [4]: 3.5
solubility kinetic [5]: > 100 µg/mL
solubility kinetic [6]: 25 µg/mL (≈ 102 µM)
fraction unbound [7]: 0.276
CLint (Liver microsome): 237 µL/min/mg
IC50 [2]: 830 nM
Compound: Cc1ccnc(NC(=O)c2cccc(F)c2C)c1
selectivity ratio [3]: 100

Compound: CCCCN(C(=O)c1ccccc1C)c1ccccn1
inhibition at 10 µM [1]: 11%

Compound: Cc1ccccc1C(=O)Nc1ccc(Br)cn1
inhibition at 10 µM [1]: < 10%

Compound: COc1cccc(NC(=O)c2ccccc2C)n1
inhibition at 10 µM [1]: < 10%

Compound: Cc1ccccc1C(=O)Nc1nc[nH]n1
inhibition at 10 µM [1]: < 10%

Compound: Cc1ccccc1C(=O)Nc1cccc(Cl)n1
inhibition at 10 µM [1]: < 10%

IC50 [2]: 1100 nM
Compound: Cc1cc(Cl)ccc1C(=O)Nc1ccccn1
selectivity ratio [3]: 76

Compound: Cc1ccccc1NC(=O)c1ccccn1
inhibition at 10 µM [1]: < 10%

Compound: O=C(Nc1ccccn1)c1ccccc1OC(F)(F)F
inhibition at 10 µM [1]: 13%

IC50 [2]: 2300 nM
Compound: COc1ccc(NC(=O)c2cccc(F)c2C)nc1
selectivity ratio [3]: 4

Compound: Cc1ccc(F)cc1C(=O)Nc1ccccn1
inhibition at 10 µM [1]: < 10%

Compound: COc1cccc(C(=O)Nc2ccccn2)c1C
inhibition at 10 µM [1]: 10%

Compound: Cc1ccc(NC(=O)c2cc(S(=O)(=O)NC(C)(C)C)ccc2C)nc1
inhibition at 10 µM [1]: 12%

IC50 [2]: 4600 nM
Compound: Cc1ccccc1C(=O)Nc1cccc(N)n1
selectivity ratio [3]: > 19

IC50 [2]: 2600 nM
Compound: COc1ccc(NC(=O)c2ccc(F)cc2C)nc1
selectivity ratio [3]: 32

IC50 [2]: 630 nM
Compound: Cc1c(Cl)cccc1C(=O)Nc1ccccn1
selectivity ratio [3]: 132

Compound: Cc1ccccc1C(=O)Nc1cccnn1
inhibition at 10 µM [1]: < 10%

logD [4]: 2.8
solubility kinetic [5]: 50 µg/mL (≈ 211 µM)
solubility kinetic [6]: 25 µg/mL (≈ 105 µM)
fraction unbound [7]: 0.359
CLint (Liver microsome): 82 µL/min/mg
IC50 [2]: 2300 nM
Compound: Cc1ccccc1C(=O)Nc1cc(C#N)ccn1

Source: ChEMBL document CHEMBL3352586, “Pyridyl benzamides as a novel class of potent inhibitors for the kinetoplastid Trypanosoma brucei” (J Med Chem, 2014)
